Test results: ChEMBL document CHEMBL3102735, “Enhancing the pharmacodynamic profile of a class of selective COX-2 inhibiting nitric oxide donors” (Bioorg Med Chem, 2014)
In brackets after ≈: the same amount, converted by molar mass. Activity calls are given as the source filed them. The rule behind the calls is not given here.

Columns and labels:
J774 = experiment: Selectivity index, ratio of IC50 for COX-1 to IC50 for COX-2 in mouse J774 cells; assay type: cell-based
Outline: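 J774 macrophages stimulated 24 h with E. coli LPS (10 µg/mL) to induce COX-2, with or without compound (0.01–10 µM); supernatant PGE2 by RIA. Triplicate wells, three experiments, percent inhibition versus control, IC50 by sigmoidal fit; selectivity as COX-1/COX-2 IC50 ratio.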

[1] = target: T1, Prostaglandin G/H synthase 2 (Mus musculus, UniProt Q05769); experiment: Inhibition of LPS-induced COX-2 in mouse J774 cells using arachidonic acid as substrate assessed as inhibition of prostaglandin E2 production preincubated for 15 mins followed by substrate addition measured after 30 mins by RIA; assay type: cell-based
T1 sequence (Q05769 whole entry): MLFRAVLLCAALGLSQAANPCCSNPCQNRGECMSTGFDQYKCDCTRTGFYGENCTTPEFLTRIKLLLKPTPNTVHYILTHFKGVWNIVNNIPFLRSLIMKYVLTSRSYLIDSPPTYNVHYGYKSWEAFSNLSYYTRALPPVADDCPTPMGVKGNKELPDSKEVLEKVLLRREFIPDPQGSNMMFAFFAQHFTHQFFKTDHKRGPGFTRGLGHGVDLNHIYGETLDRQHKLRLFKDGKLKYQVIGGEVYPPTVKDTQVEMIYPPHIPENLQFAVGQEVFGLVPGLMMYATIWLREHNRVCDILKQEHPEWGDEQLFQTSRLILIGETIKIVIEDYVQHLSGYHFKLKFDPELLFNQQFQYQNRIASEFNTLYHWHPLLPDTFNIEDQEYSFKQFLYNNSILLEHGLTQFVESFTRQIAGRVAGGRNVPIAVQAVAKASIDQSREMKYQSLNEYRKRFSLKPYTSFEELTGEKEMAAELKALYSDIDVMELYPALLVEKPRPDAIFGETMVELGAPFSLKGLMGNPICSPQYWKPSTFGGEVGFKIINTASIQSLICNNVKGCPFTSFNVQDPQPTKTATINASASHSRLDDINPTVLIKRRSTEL

[2] = target: T2, Prostaglandin G/H synthase 1 (Mus musculus, UniProt P22437); experiment: Inhibition of COX-1 in mouse J774 cells using arachidonic acid as substrate assessed as inhibition of prostaglandin E2 production preincubated for 15 mins followed by substrate addition measured after 30 mins by RIA; assay type: cell-based
T2 sequence (P22437 whole entry): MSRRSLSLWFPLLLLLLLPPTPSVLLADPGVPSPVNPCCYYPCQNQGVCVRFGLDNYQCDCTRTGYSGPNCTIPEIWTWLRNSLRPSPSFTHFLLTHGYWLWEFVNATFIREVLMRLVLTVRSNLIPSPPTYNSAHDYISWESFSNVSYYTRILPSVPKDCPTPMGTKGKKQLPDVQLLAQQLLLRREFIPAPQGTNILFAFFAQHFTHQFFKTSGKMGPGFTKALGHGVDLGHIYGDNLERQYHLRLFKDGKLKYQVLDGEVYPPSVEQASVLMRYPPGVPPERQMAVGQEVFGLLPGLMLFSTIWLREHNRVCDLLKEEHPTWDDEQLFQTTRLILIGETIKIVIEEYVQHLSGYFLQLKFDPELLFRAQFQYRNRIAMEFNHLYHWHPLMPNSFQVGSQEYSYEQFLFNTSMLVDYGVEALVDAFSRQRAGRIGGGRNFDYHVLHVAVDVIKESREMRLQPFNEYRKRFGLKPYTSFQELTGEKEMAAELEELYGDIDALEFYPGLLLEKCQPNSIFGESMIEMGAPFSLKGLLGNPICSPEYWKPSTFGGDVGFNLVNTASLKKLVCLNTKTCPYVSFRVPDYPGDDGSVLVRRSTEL
Outline: (§1)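 J774 murine macrophages pretreated 15 min with compound (10 µM; lower concentrations 0.01–1 µM where needed), then incubated 30 min at 37 °C with 15 µM arachidonic acid; supernatant PGE2 measured by RIA. Triplicate wells, mean of three experiments of percent inhibition versus control; IC50 by sigmoidal fit.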

[3] = target: T3, Prostaglandin G/H synthase 2 (Mus musculus) (UniProt Q05769); experiment: Inhibition of LPS-induced COX-2 in mouse J774 cells using arachidonic acid as substrate assessed as inhibition of prostaglandin E2 production at 10 uM preincubated for 15 mins followed by substrate addition measured after 30 mins by RIA; assay type: cell-based
T3 sequence (whole entry): T1 sequence (Q05769 whole entry)

[4] = target: T4, Prostaglandin G/H synthase 1 (Mus musculus) (UniProt P22437); experiment: Inhibition of COX-1 in mouse J774 cells using arachidonic acid as substrate assessed as inhibition of prostaglandin E2 production at 10 uM preincubated for 15 mins followed by substrate addition measured after 30 mins by RIA; assay type: cell-based; outline: as §1
T4 sequence (whole entry): T2 sequence (P22437 whole entry)

Mus musculus [5] = experiment: Analgesic activity in po dosed Swiss albino mouse assessed as reduction of acetic acid-induced writhing measured every 10 mins after 5 mins of administration; assay type: functional, organism-based
Outline: (§2)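 Male Swiss albino mice (23–25 g), compound given orally in CMC vehicle; writhing induced by 0.6% acetic acid (10 mL/kg) ip. Stretching movements counted for 10 min, starting 5 min after administration; percent reduction versus CMC-treated animals.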

Thoracic aorta [6] = experiment: Ex vivo vasorelaxant activity in Wistar rat endothelium thoracic aortic ring assessed as reduction of KCl-induced contraction at 0.001 uM to 10 uM relative to control; assay type: functional
Outline: (§3)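 Endothelium-denuded thoracic aortic rings from male Wistar rats (250–350 g) in oxygenated Tyrode-type buffer at 37 °C, isometric tension recording. Rings precontracted with 30 mM KCl, then 3-fold increasing compound concentrations (1 nM–10 µM) added, also with 1 µM ODQ preincubated. Emax as % of KCl tone; pIC50; mean ± SE of 6–10 experiments.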

Thoracic aorta [7] = experiment: Ex vivo vasorelaxant activity in Wistar rat endothelium thoracic aortic ring assessed as reduction of KCl-induced contraction in presence of guanylate cyclase inhibitor ODQ; assay type: functional; outline: as §3
Mus musculus [8] = experiment: Analgesic activity in Swiss albino mouse assessed as reduction of acetic acid-induced writhing at 40 mg/kg, po measured every 10 mins after 5 mins of administration relative to control; assay type: functional; set-up: scale not given: the % may be the effect or the level left; outline: as §2
Mus musculus [9] = experiment: Analgesic activity in Swiss albino mouse assessed as reduction of acetic acid-induced writhing at 20 mg/kg, po measured every 10 mins after 5 mins of administration relative to control; assay type: functional; set-up: scale not given: the % may be the effect or the level left; outline: as §2
[10] = Metabolic stability in Sprague-Dawley rat plasma assessed as compound remaining after 120 mins by LC-MS/MS analysis; assay type: ADME, cell-free; details: read-out: Stability
Outline: (§4)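 Compound (12 µL of 1 mM DMSO solution into 588 µL medium) incubated in PBS pH 7.4, pepsin-free SGF pH 1.5, or EDTA rat plasma. Aliquots taken at 0, 30, 60, 120 min and quenched with ice-cold acetonitrile containing internal standard; parent remaining as percent.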

[11] = Metabolic stability in Sprague-Dawley rat plasma assessed as compound remaining after 60 mins by LC-MS/MS analysis; assay type: ADME, cell-free; details: read-out: Stability; outline: as §4
[12] = Metabolic stability in Sprague-Dawley rat plasma assessed as compound remaining after 30 mins by LC-MS/MS analysis; assay type: ADME, cell-free; details: read-out: Stability; outline: as §4
[13] = Stability of the compound in simulated gastric fluid assessed as compound remaining at pH 1.5 after 120 mins by LC-MS/MS analysis; assay type: physicochemical; details: read-out: Stability
Outline: (§5)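 1 mM DMSO stock added to 0.01 M PBS (pH 7.4) or 0.05 M simulated gastric fluid without pepsin (pH 1.5 with HCl); incubated in hybridisation oven; aliquots at 0, 30, 60, 120 min quenched with ice-cold acetonitrile containing internal standard; parent remaining (%) measured.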

[14] = Stability of the compound in simulated gastric fluid assessed as compound remaining at pH 1.5 after 60 mins by LC-MS/MS analysis; assay type: physicochemical; details: read-out: Stability; outline: as §5
[15] = Solubility of the compound in phosphate buffer saline at pH 7.4 after 90 mins by HPLC analysis; assay type: physicochemical
Outline: (§6)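 DMSO stock (20 mM) diluted 2 µL into 198 µL PBS 0.01 M pH 7.4 or pepsin-free SGF 0.05 M pH 1.5, duplicate wells, shaken 90 min at 300 rpm. Filtrates analysed by HPLC with photodiode-array detection against seven-point standards (1–200 µM).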

[16] = Solubility of the compound in simulated gastric fluid at pH 1.5 after 90 mins by HPLC analysis; assay type: ADME; outline: as §6
[17] = Stability of the compound in phosphate buffer saline assessed as compound remaining at pH 7.4 after 30 mins by LC-MS/MS analysis; assay type: physicochemical; details: read-out: Stability; outline: as §5
[18] = Stability of the compound in phosphate buffer saline assessed as compound remaining at pH 7.4 after 120 mins by LC-MS/MS analysis; assay type: physicochemical; details: read-out: Stability; outline: as §4
[19] = Stability of the compound in simulated gastric fluid assessed as compound remaining at pH 1.5 after 30 mins by LC-MS/MS analysis; assay type: physicochemical; details: read-out: Stability; outline: as §5
[20] = Stability of the compound in phosphate buffer saline assessed as compound remaining at pH 7.4 after 60 mins by LC-MS/MS analysis; assay type: physicochemical; details: read-out: Stability; outline: as §5

| SMILES | IC50 [1] | IC50 [2] | inhibition [3] | inhibition [4] | Ratio IC50 (J774) | further results |
| --- | --- | --- | --- | --- | --- | --- |
| Cc1c(CC(=O)NC(CO)C(=O)O)cc(-c2ccc(S(C)(=O)=O)cc2)n1-c1cccc(F)c1 (racemic) | 0.068 µM | > 10 µM | 100% | 23% | > 167 | – |
| Cc1c(C(N)C(=O)OCCO[N+](=O)[O-])cc(-c2ccc(S(C)(=O)=O)cc2)n1-c1ccc(F)cc1 (stereo not drawn) | – | – | – | – | – | remaining at 2 h [10]: 0%; remaining at 1 h [11]: 0%; remaining at 0.5 h [12]: 0%; remaining at 2 h [13]: 100%; remaining at 1 h [14]: 100%; solubility at 1.5 h [15]: 80 µM (≈ 39.3 µg/mL); solubility at 1.5 h [16]: > 200 µM; remaining at 0.5 h [17]: 75%; remaining at 2 h [18]: 75%; remaining at 0.5 h [19]: 100%; remaining at 1 h [20]: 75% |
| Cc1c(CC(=O)NCCO)cc(-c2ccc(S(C)(=O)=O)cc2)n1-c1cccc(F)c1 | – | > 10 µM | 95% | 0% | > 34 | – |
| Cc1c(CC(=O)NCCCO)cc(-c2ccc(S(C)(=O)=O)cc2)n1-c1cccc(F)c1 | 0.045 µM | > 10 µM | 100% | 17% | > 222 | – |

The next lines start with results.

| IC50 [1] | IC50 [2] | inhibition [3] | inhibition [4] | SMILES | Ratio IC50 (J774) | further results |
| --- | --- | --- | --- | --- | --- | --- |
| – | > 10 µM | 43% | 27% | Cc1c(CC(=O)NC(CCO[N+](=O)[O-])C(=O)O)cc(-c2ccc(S(C)(=O)=O)cc2)n1-c1cccc(F)c1 (racemic) | > 6 | Activity (Mus musculus [5]): Dose-dependent effect; Emax (Thoracic aorta [6]): 25%; Activity (Thoracic aorta [7]): inactive; Activity (Mus musculus [8]): 23%; Activity (Mus musculus [9]): 10% |
| – | > 10 µM | 79% | 16% | Cc1c(CC(=O)NC(CCO)C(=O)O)cc(-c2ccc(S(C)(=O)=O)cc2)n1-c1cccc(F)c1 (racemic) | > 10 | – |
